We go through 6 compounds from ChEMBL document CHEMBL1926530, “Novel pyrazolo[1,5-a]pyridines as p110α-selective PI3 kinase inhibitors: Exploring the benzenesulfonohydrazide SAR” (Bioorg Med Chem, 2012).

In brackets after ≈: the same amount, converted by molar mass.

Series [1] is described as follows: Aqueous solubility of the compound. The note with it: water. Format: physicochemical. The procedure, abridged: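 Solid mixed with water to make 2 mM, sonicated 15 min, centrifuged 13000 rpm for 6 min. Clear supernatant diluted 2-fold with water, recentrifuged and injected on HPLC. Peak area compared with a DMSO standard solution of the compound, correcting for dilution and injection volume.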

Series [2] can be described thus: Cytotoxicity against human NZOV9 cells harboring PI3K p110alpha Y1021C mutant assessed as inhibition of [3H]thymidine incorporation measured after 5 days. The series is classed as functional, cell-based. Put shortly: (§1)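 Early-passage lines grown in α-MEM with insulin, transferrin, selenite and 5% FBS. Wells seeded with 1000 cells; inhibitor in dilution steps up to a maximum of 20. Five days under 5% O₂/5% CO₂/90% N₂, ³H-thymidine added for the last 6 h. Duplicates per dose; fit y = y₀ + ae^−bx; IC50 = 50% reduction in incorporation.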
A general note: Uptake of a labelled nucleoside into DNA is a usual measure of proliferation.

For series [3], the system named is HCT-116. Put plainly: Antitumor activity against human HCT116 cells xenografted in Rag1 knockout mouse assessed as tumor growth delay at 20 mg/kg, ip QD measured on day 10 relative to untreated control. Format: functional. The note with it: route intraperitoneal. Put shortly:
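Male Rag1−/− mice (age-matched, SPF) inoculated s.c. with 5 × 10⁶ HCT-116 cells in PBS. Dosing started at ~150 mm³ tumours: q.d. i.p. in 7.5% DMSO, 42.5% PEG-400, 20% 2-hydroxypropyl-β-cyclodextrin, 30% water; controls received vehicle. Volume = (L × w²) × π/6, measured three times weekly; bodyweight daily. Treatment stopped if mean weight loss >15%; 1-way ANOVA with Holm–Sidak.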
On the technique in general: In xenograft studies the graft and the host belong to different species.

The target of series [4] is Phosphatidylinositol 4,5-bisphosphate 3-kinase catalytic subunit beta isoform (Homo sapiens, UniProt P42338). Description: Inhibition of recombinant PI3K p110beta using L-alpha-phosphatidylinositol as substrate and [gamma33P]ATP after 60 mins by thin layer chromatographic technique. Put shortly:
(§2)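 In-house recombinant enzyme (0.1 µg) with L-α-phosphatidylinositol in 40 mM Tris-HCl pH 7.4, 200 mM NaCl, 1 mM EDTA; DMSO 1% final. Started with 5 mM MgCl₂, 100 µM ATP plus [γ-³³P]ATP; 1 h at room temperature, stopped with 1 M HCl. Lipids extracted, separated by TLC, phosphorimaged. Nine inhibitor concentrations; two experiments, IC50 averaged.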

Series [5] can be described thus: Cytotoxicity against human NZB5 cells assessed as inhibition of [3H]thymidine incorporation measured after 5 days. Format: functional, cell-based. The procedure, abridged: as §1
Series [6] addresses T1, Phosphatidylinositol 4,5-bisphosphate 3-kinase catalytic subunit delta isoform (Homo sapiens, UniProt O00329).
T1 sequence (O00329 whole entry): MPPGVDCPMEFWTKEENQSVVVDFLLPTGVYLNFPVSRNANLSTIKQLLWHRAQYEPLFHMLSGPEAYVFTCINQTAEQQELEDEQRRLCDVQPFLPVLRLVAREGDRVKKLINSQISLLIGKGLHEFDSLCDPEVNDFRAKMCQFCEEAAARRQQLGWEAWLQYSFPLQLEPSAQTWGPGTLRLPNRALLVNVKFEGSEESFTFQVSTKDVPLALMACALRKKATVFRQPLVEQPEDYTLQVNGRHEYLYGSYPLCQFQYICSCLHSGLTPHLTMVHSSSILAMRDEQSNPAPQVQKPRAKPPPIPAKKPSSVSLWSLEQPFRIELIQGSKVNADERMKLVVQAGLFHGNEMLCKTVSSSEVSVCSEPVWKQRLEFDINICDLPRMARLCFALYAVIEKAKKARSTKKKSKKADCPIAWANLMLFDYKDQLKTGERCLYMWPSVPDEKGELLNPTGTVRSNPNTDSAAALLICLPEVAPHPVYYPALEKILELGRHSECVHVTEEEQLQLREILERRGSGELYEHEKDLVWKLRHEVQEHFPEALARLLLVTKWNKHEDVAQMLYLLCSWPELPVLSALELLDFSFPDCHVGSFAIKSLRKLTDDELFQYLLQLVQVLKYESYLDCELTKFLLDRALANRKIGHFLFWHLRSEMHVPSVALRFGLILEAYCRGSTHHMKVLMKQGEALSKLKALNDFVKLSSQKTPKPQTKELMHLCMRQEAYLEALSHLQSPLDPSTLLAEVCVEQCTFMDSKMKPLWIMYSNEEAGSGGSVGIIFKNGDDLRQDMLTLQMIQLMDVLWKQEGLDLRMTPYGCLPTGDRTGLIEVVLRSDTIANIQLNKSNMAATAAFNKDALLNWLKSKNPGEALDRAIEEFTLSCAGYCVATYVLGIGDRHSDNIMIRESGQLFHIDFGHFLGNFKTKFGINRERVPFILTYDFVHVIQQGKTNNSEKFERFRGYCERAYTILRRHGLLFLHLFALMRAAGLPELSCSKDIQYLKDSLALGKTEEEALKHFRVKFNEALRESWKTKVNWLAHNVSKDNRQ
Description: Inhibition of recombinant PI3K p110delta using L-alpha-phosphatidylinositol as substrate and [gamma33P]ATP after 60 mins by thin layer chromatographic technique. Put shortly:
as §2

In series [7] the target is Phosphatidylinositol 4,5-bisphosphate 3-kinase catalytic subunit alpha isoform (Homo sapiens, UniProt P42336). Description: Inhibition of recombinant PI3K p110alpha using L-alpha-phosphatidylinositol as substrate and [gamma33P]ATP after 60 mins by thin layer chromatographic technique. Put shortly: as §2
Chain of Phosphatidylinositol 4,5-bisphosphate 3-kinase catalytic subunit alpha isoform (P42336 whole entry, canonical isoform): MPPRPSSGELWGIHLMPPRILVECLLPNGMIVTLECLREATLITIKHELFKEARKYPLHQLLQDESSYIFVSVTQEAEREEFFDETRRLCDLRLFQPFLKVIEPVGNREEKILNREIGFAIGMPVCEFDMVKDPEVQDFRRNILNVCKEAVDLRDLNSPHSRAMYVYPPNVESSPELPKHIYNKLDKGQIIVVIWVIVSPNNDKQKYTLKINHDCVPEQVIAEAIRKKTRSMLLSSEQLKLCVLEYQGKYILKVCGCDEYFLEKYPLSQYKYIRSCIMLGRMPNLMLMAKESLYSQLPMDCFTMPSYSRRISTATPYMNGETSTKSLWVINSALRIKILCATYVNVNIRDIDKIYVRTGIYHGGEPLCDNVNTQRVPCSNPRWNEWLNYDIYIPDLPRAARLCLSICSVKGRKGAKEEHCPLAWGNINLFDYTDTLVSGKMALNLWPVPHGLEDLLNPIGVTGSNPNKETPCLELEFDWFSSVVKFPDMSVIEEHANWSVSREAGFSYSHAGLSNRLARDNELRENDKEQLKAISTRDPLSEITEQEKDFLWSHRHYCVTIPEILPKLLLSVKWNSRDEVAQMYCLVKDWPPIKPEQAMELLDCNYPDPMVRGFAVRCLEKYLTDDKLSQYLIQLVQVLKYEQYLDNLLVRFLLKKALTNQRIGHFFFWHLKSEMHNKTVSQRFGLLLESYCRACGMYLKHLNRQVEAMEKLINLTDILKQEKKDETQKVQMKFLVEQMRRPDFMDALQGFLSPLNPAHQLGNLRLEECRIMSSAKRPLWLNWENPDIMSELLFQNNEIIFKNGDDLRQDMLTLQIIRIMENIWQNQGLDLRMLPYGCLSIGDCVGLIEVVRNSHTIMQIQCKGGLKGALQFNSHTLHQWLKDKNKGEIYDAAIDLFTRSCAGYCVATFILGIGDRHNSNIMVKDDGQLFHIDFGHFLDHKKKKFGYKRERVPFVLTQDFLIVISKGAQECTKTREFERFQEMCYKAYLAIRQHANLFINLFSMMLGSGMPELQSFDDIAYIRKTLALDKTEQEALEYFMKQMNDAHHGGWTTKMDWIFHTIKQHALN

Chain of Phosphatidylinositol 4,5-bisphosphate 3-kinase catalytic subunit beta isoform (P42338 whole entry, canonical isoform): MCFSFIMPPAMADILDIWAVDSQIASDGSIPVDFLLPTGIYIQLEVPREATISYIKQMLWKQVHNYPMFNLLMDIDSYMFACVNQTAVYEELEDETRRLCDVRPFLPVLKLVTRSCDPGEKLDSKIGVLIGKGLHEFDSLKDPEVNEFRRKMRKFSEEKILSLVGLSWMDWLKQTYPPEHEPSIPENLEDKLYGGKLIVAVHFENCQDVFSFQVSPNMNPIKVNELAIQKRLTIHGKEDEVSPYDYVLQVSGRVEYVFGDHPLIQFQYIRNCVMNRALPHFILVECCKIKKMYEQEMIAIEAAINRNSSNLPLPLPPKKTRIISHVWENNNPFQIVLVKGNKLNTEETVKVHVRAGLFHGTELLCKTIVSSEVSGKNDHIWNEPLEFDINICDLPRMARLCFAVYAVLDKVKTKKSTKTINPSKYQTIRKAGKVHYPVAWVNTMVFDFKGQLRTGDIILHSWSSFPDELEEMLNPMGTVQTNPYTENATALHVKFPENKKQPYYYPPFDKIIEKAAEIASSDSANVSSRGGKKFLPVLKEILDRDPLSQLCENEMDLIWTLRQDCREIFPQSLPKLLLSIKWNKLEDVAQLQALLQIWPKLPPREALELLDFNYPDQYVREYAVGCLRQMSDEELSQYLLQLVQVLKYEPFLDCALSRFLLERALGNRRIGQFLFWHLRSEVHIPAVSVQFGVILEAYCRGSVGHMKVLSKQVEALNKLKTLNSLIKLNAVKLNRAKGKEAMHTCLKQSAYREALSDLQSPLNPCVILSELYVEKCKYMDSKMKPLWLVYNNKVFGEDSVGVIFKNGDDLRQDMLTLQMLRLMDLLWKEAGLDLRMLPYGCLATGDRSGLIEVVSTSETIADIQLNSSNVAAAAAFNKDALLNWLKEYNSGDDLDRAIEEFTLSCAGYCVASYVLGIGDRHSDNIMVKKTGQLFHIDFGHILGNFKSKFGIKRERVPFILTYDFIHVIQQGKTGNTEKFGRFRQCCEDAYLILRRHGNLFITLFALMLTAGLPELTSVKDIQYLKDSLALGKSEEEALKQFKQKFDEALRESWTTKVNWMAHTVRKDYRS

The solubility is the concentration that dissolves in the medium under given conditions. Read a high solubility as a readily soluble substance. The IC50 is the point on the concentration scale where inhibition reaches its midpoint. In series [1], `Cc1ccc([N+](=O)[O-])cc1S(=O)(=O)N(C)/N=C/c1cnn2ccc(C#N)cc12` gave a solubility of 0.1 µg/mL (≈ 0.251 µM). The IC50 in series [2] is 1400 nM. In series [3], the Activity turned out to be 21.2%.

As for `COc1ccc([N+](=O)[O-])cc1S(=O)(=O)N(C)/N=C/c1cnn2ccc(C#N)cc12`, the solubility in series [1] was determined as 0.2 µg/mL (≈ 0.483 µM). For the same compound, the IC50 in series [4] is 63 nM; in series [2], 50 nM; in series [5], 90 nM; in series [6], 22 nM; in series [7], 0.8 nM.

As for `CCN(/N=C/c1cnn2ccc(C#N)cc12)S(=O)(=O)c1cc([N+](=O)[O-])ccc1C`, the solubility in series [1] was found to be 0.2 µg/mL (≈ 0.485 µM). In addition, the IC50 stood at 62 nM in series [4]; 90 nM in series [2]; 30 nM in series [5]; 9.3 nM in series [6]; 0.5 nM in series [7].

In the case of `CN(C)c1ccc([N+](=O)[O-])cc1S(=O)(=O)N(C)/N=C/c1cnn2ccc(C#N)cc12`, the concentration in solution in series [1] (solubility) was 0.5 µg/mL (≈ 1.17 µM). For the same compound, the IC50 was 44 nM in series [4]; 100 nM in series [2]; 40 nM in series [5]; 24 nM in series [6]; 2.2 nM in series [7].

For `Cc1ccc([N+](=O)[O-])cc1C(=O)N(C)/N=C/c1cnn2ccc(C#N)cc12`, the IC50 is 68 nM in series [4]; above 20000 nM in series [2]; above 20000 nM in series [5]; 8.6 nM in series [6]; 17 nM in series [7].

With `CN(/N=C/c1cnn2ccc(C#N)cc12)S(=O)(=O)c1cccc([N+](=O)[O-])c1`, the IC50 in series [4] came out at 1200 nM; in series [2], 690 nM; in series [5], 380 nM; in series [6] it was 410 nM; in series [7], 36 nM.
